According to ChEMBL document CHEMBL1157639, “Identification of inhibitors of drug-resistant Candida albicans strains from a library of bicyclic peptidomimetic compounds” (2010):

Tests used:
[1] = target: Secreted aspartic protease 2 (Candida albicans) (UniProt P0CS83); assay: Inhibition of Candida albicans SAP2 at 20 uM by spectrophotometry relative to pepstatin A
How it was run: (§1)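 Sample was mixed with 1% (w/v) BSA substrate in 50 mM sodium citrate, pH 3.2, plus SAP2 protease (1 μg/mL stock solution) and incubated 30 min at 37 °C. The reaction was stopped with 10% TCA, kept 30 min on ice, and centrifuged; supernatant A280 was read. Percent inhibition was taken from ΔOD, with control proteinase minus proteinase plus pepstatin A set as 100%.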

[2] = target: Secreted aspartic protease 2 (Candida albicans) (UniProt P0CS83); assay: Inhibition of Candida albicans SAP2 at 10 uM by spectrophotometry relative to pepstatin A; how it was run: as §1
[3] = target: Secreted aspartic protease 2 (Candida albicans) (UniProt P0CS83); assay: Inhibition of Candida albicans SAP2 at 10 uM by spectrophotometry; how it was run: as §1
[4] = system: Candida albicans; assay: Antifungal activity against pharmacoresistant Candida albicans AIDS68 infected in Wistar rat estrogen-dependent fungal vaginitis model assessed as fungal burden at 10 uM administered intravaginally 48 hrs after fungal infection measured on day 28 after infection; format: functional, Vagina
How it was run: (§2)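 Oophorectomized female Wistar rats (80-100 g) got 0.5 mg estradiol benzoate s.c. Six days later they were inoculated intravaginally with >10⁷ YPD-grown yeast cells (28 °C, washed, hemocytometer-counted) in 0.1 mL saline. Treatment was given intravaginally at 1, 24 and 48 h post-challenge. Burden was counted by culturing 100 μL vaginal fluid on Sabouraud-chloramphenicol (50 μg/mL) agar, as CFU/mL ×1000, through day 28.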

[5] = system: Candida albicans; assay: Antifungal activity against pharmacoresistant Candida albicans AIDS68 infected in Wistar rat estrogen-dependent fungal vaginitis model assessed as fungal burden at 10 uM administered intravaginally 48 hrs after fungal infection measured on day 14 after infection; format: functional, Vagina; how it was run: as §2
[6] = system: Candida albicans; assay: Antifungal activity against pharmacoresistant Candida albicans AIDS68 infected in Wistar rat estrogen-dependent fungal vaginitis model assessed as fungal burden at 10 uM administered intravaginally 48 hrs after fungal infection measured on day 7 after infection; format: functional, Vagina; how it was run: as §2
[7] = system: Candida albicans; assay: Antifungal activity against pharmacoresistant Candida albicans AIDS68 infected in Wistar rat estrogen-dependent fungal vaginitis model assessed as fungal burden at 10 uM administered intravaginally 48 hrs after fungal infection measured on day 5 after infection; format: functional, Vagina; how it was run: as §2
[8] = system: Candida albicans; assay: Antifungal activity against pharmacoresistant Candida albicans AIDS68 infected in Wistar rat estrogen-dependent fungal vaginitis model assessed as fungal burden at 10 uM administered intravaginally 24 hrs after fungal infection measured on day 2 after infection; format: functional, Vagina; how it was run: as §2
[9] = system: Candida albicans; assay: Antifungal activity against pharmacoresistant Candida albicans AIDS68 infected in Wistar rat estrogen-dependent fungal vaginitis model assessed as fungal burden at 10 uM administered intravaginally 1 hr after fungal infection measured on day 1 after infection; format: functional, Vagina; how it was run: as §2
[10] = system: Candida albicans; assay: Antifungal activity against Candida albicans SA40 infected in Wistar rat estrogen-dependent fungal vaginitis model assessed as fungal burden at 10 uM administered intravaginally 48 hrs after fungal infection measured on day 28 after infection; format: functional, Vagina; how it was run: as §2
[11] = system: Candida albicans; assay: Antifungal activity against Candida albicans SA40 infected in Wistar rat estrogen-dependent fungal vaginitis model assessed as fungal burden at 10 uM administered intravaginally 48 hrs after fungal infection measured on day 21 after infection; format: functional, Vagina
How it was run: (§3)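 Oophorectomized female Wistar rats (80-100 g), given 0.5 mg estradiol benzoate subcutaneously, were challenged intravaginally six days later with >10⁷ YPD-grown yeast cells in 0.1 mL saline. Compound at 10 μM was instilled intravaginally at 1, 24 and 48 h post-challenge. Vaginal fluid samples (100 μL) were plated on Sabouraud agar with chloramphenicol (50 μg/mL), and burden was expressed as CFU/mL ×1000.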

[12] = system: Candida albicans; assay: Antifungal activity against Candida albicans SA40 infected in Wistar rat estrogen-dependent fungal vaginitis model assessed as fungal burden at 10 uM administered intravaginally 48 hrs after fungal infection measured on day 14 after infection; format: functional, Vagina; how it was run: as §3
[13] = system: Candida albicans; assay: Antifungal activity against Candida albicans SA40 infected in Wistar rat estrogen-dependent fungal vaginitis model assessed as fungal burden at 10 uM administered intravaginally 48 hrs after fungal infection measured on day 7 after infection; format: functional, Vagina; how it was run: as §3
[14] = system: Candida albicans; assay: Antifungal activity against Candida albicans SA40 infected in Wistar rat estrogen-dependent fungal vaginitis model assessed as fungal burden at 10 uM administered intravaginally 48 hrs after fungal infection measured on day 5 after infection; format: functional, Vagina; how it was run: as §3
[15] = system: Candida albicans; assay: Antifungal activity against Candida albicans SA40 infected in Wistar rat estrogen-dependent fungal vaginitis model assessed as fungal burden at 10 uM administered intravaginally 24 hrs after fungal infection measured on day 2 after infection; format: functional, Vagina; how it was run: as §3
[16] = system: Candida albicans; assay: Antifungal activity against Candida albicans SA40 infected in Wistar rat estrogen-dependent fungal vaginitis model assessed as fungal burden at 10 uM administered intravaginally 1 hr after fungal infection measured on day 1 after infection; format: functional, Vagina; how it was run: as §3
[17] = system: Candida albicans; assay: Antifungal activity against Candida albicans SA40 infected in Wistar rat estrogen-dependent fungal vaginitis model assessed as fungal burden at 10 uM administered intravaginally 1 hr after fungal infection measured within 1 day of infection; format: functional, Vagina; how it was run: as §2
[18] = target: Secreted aspartic protease 2 (Candida albicans) (UniProt P0CS83); assay: Inhibition of Candida albicans SAP2 at 0.02 uM by spectrophotometry relative to pepstatin A; how it was run: as §1
[19] = target: Secreted aspartic protease 2 (Candida albicans) (UniProt P0CS83); assay: Inhibition of Candida albicans SAP2 at 2 uM by spectrophotometry relative to pepstatin A; how it was run: as §1

Secreted aspartic protease 2 (Candida albicans), sequence (P0CS83 57-398 limits assumed): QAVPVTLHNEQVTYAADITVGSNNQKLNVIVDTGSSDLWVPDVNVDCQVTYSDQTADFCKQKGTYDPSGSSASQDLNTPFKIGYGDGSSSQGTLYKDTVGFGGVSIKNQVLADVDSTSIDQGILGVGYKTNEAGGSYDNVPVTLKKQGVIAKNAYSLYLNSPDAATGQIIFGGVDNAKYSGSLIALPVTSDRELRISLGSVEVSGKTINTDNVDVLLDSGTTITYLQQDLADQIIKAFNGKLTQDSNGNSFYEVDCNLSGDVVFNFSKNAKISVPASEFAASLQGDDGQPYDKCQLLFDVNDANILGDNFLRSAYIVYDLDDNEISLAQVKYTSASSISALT

SMILES	inhibition [1]	inhibition [2]	inhibition [3]	further results
CC(C)C[C@@H](CO)N(Cc1ccccc1)C(=O)[C@@H]1O[C@H]2CN(Cc3ccccc3)C(=O)[C@@H]1O2	35%	–	–	–
O=C([C@H]1O[C@H]2CN(Cc3ccccc3)C(=O)[C@@H]1O2)N1CCCCC1	50%	–	–	–
O=C([C@@H]1O[C@H]2CN(Cc3ccccc3)C(=O)[C@@H]1O2)N1CCOCC1	62%	92%	31%	–
O=C(N[C@@H](CO)Cc1ccccc1)[C@@H]1O[C@H]2CN(Cc3ccccc3)C(=O)[C@@H]1O2	29%	–	–	–
NCCNC(=O)[C@@H]1O[C@H]2CN(Cc3ccccc3)C(=O)[C@@H]1O2	63%	–	–	–
O=C([C@@H]1O[C@H]2CN(Cc3ccccc3)C(=O)[C@@H]1O2)N1CCCNCC1	63%	19%	10%	–
O=C(N[C@H](CO)Cc1ccccc1)[C@@H]1O[C@H]2CN(Cc3ccccc3)C(=O)[C@@H]1O2	30%	–	–	–
O=C([C@@H]1O[C@H]2CN(Cc3ccccc3)C(=O)[C@@H]1O2)N1CCSCC1	58%	–	–	–
O=C1[C@@H]2O[C@H](CN1Cc1ccccc1)O[C@H]2C(=O)N1CCC[C@@H]1CO	34%	–	–	–
CC(C)C[C@@H](CO)NC(=O)[C@@H]1O[C@H]2CN(Cc3ccccc3)C(=O)[C@@H]1O2	71%	61%	–	Activity [4]: 0 ×10³ CFU/ml; Activity [5]: 11.2 ×10³ CFU/ml; Activity [6]: 22.8 ×10³ CFU/ml; Activity [7]: 26.8 ×10³ CFU/ml; Activity [8]: 55.4 ×10³ CFU/ml; Activity [9]: 61.6 ×10³ CFU/ml; Activity [10]: 2.2 ×10³ CFU/ml; Activity [11]: 4.2 ×10³ CFU/ml; Activity [12]: 14 ×10³ CFU/ml; Activity [13]: 28.8 ×10³ CFU/ml; Activity [14]: 35.8 ×10³ CFU/ml; Activity [15]: 58 ×10³ CFU/ml; Activity [16]: 61 ×10³ CFU/ml; Activity [17]: 100 ×10³ CFU/ml; inhibition [18]: 1.4%; inhibition [19]: 6.9%
O=C([C@@H]1O[C@@H]2O[C@H]1C(=O)N(Cc1ccccc1)[C@H]2Cc1ccccc1)N1CCCNCC1	–	87%	17%	–
CN(CCN)C(=O)[C@@H]1O[C@@H]2O[C@H]1C(=O)N(Cc1ccccc1)[C@H]2Cc1ccccc1	–	87%	17%	–
